Screening data: PubChem, several laboratories
Compounds with a hit are over-represented: about 1.8% of the library has one in this group of screens.
DAGLB inh: blocks human DAGLB lipase activity. Q8NCG7. HEK293T DAGLB membrane lysate, EnzChek fluorogenic substrate. inhibition, % at 5.17 µM. hit rate 0.059% among 340,000; in the data active means inhibition above about 34%;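 further: 0% = enzyme with vehicle and 100% = wells lacking enzyme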
Target sequence (Q8NCG7 whole entry, looked up): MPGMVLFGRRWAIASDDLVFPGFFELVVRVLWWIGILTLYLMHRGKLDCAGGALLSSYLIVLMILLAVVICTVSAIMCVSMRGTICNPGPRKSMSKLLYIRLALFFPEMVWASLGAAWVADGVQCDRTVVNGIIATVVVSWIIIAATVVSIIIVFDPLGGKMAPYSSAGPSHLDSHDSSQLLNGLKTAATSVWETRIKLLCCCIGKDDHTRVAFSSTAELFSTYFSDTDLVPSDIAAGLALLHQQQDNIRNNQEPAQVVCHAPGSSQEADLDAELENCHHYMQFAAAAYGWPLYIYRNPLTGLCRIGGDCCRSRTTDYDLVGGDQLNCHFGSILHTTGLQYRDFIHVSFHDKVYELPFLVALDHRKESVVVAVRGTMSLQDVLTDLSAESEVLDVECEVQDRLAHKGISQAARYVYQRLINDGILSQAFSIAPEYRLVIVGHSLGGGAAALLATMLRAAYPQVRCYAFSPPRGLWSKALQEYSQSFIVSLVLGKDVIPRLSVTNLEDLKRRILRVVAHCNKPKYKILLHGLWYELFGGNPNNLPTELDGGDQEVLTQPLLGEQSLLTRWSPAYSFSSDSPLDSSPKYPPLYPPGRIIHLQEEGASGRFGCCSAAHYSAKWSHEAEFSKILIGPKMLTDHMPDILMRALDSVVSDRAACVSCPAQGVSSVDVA
rRNA inh HTS: selective bacterial rRNA inhibition in E. coli | hit rate 1.6% among 350,000 | E. coli WT GFP vs humanized-ribosome RFP mutants, fluorescence, 24 h; stronger effect = lower value; DMSO median 0, no signal -100 | GFP signal change (wild-type ribosome), % (concentration not given with the values);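 active means significant combined selectivity score with lowered wild-type GFP, culture density cut under 30%, mutant RFP and density less affected; inactive means any of these conditions unmet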
SKN-1 inh: blocks SKN-1 activity in C. elegans | AID 624304 | C. elegans VP596 Pgst-4::GFP/RFP ratio, acrylamide-induced, 24 h | inhibition, % at 21.8 µM | hit rate 0.49% among 360,000;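 active means interference check ratio from 0.5 to 1.5 plus GFP to RFP signal ratio inhibition reaching or exceeding a fixed threshold, cut at about 30% in these data, passing the limit was not always enough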
iPSC survival up: enhancers of human iPSC single-cell survival; hit rate 0.044% among 360,000; AID 602274; hiPSC single-cell survival, ATPlite luminescence; 100% = ROCK inhibitor wells, 0% = DMSO; survival enhancement, % at 20 µM; in the data active means survival enhancement above about 18%;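 further: cells exposed to compounds for 16 hours before the ATP read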
MT1-MMP act inh: MT1-MMP (human) activation inhibition. GFP/RFP ratio change, % at 20 µM. P50281. HT1080 RFP-PRO-GFP cells, GFP/RFP ratio fluorescence, overnight; percent of plate control window, DMSO zero. AID 651647. hit rate 0.061% among 360,000;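 active means GFP/RFP ratio change of at least 30% with cell ATP level not reduced by more than half and red fluorescence within 50% of control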
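Test system: HT1080 RFP-PRO-GFP cells; Benchmarks: DMSO and RFP-L50D-GFP cell wells; Timing: cells overnight before dosing, compound overnight, 37 °C, 5% CO2; Compound: one 20 µM compound dose with 1% DMSO; Read-out: GFP/RFP fluorescence ratio.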
Cneo AK release: Cryptococcus neoformans lysis via adenylate kinase release | C. neoformans lysis, adenylate kinase release luminescence, 4 h; normalised: neutral wells 0, clomiphene wells 100 | lysis activity, % at 15 µM | hit rate 0.2% among 360,000 | AID 651654;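 active means mean lysis activity across replicates of at least 80%, whatever share of replicates individually reach that level; inactive means mean lysis activity below 80%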
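Test system: log-phase Cryptococcus neoformans yeast cells; Quantity: yeast cell density of 5 × 10^6 cells/mL; Buffer or medium: YPD; Doses: single compound concentration per well; Timing: 4 h at 37 °C static, read 1 h later; Measured by: AK luminescence; Read-out basis: lysis from increased AK signal; Control set: Clomiphene as positive control.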
Numbers without * were called inactive.

Cc1cccc(N2CC(C(=O)Nc3cccc(S(=O)(=O)N4CCCCC4)c3)CC2=O)c1C (stereo not drawn) was read as DAGLB inh -4, rRNA inh HTS -25*, SKN-1 inh -11, iPSC survival up 0, MT1-MMP act inh 3 and Cneo AK release -1.
For N/C(=N\OC(=O)C1CC1)c1ccc([N+](=O)[O-])s1 the results were DAGLB inh -2, rRNA inh HTS -55*, SKN-1 inh -9, iPSC survival up 0 and MT1-MMP act inh 4.
For C[C@H](O)[C@@H]1CN2CCc3c([nH]c4c(-c5ccccc5)cccc34)[C@@H]2C[C@@H]1N(C)C(=S)NCCc1ccccc1 the results were rRNA inh HTS -30*.
CC(c1ccccc1)n1c(Cn2ncc3ccccc3c2=O)n[nH]c1=S (stereo not drawn) was read as DAGLB inh 2, rRNA inh HTS -9, SKN-1 inh 0, iPSC survival up -1, MT1-MMP act inh 1 and Cneo AK release 0.
For COc1ccc(N(CC(=O)Nc2ccc(F)c(F)c2)S(=O)(=O)c2c(C)n[nH]c2C)cc1 the results were DAGLB inh -2, rRNA inh HTS -26*, SKN-1 inh 9, iPSC survival up 1, MT1-MMP act inh 0 and Cneo AK release -1.
`COc1ccc(CC2(CO)CCN(Cc3ccc4nsnc4c3)CC2)cc1` gave DAGLB inh -1, rRNA inh HTS -3, SKN-1 inh 10, iPSC survival up -1 and MT1-MMP act inh 0.
Screening CSc1ccc(-c2nnn(Cc3ccc(Br)cc3)n2)cc1 returned DAGLB inh -27, SKN-1 inh 36*, iPSC survival up -1, MT1-MMP act inh 0 and Cneo AK release 2.
`CN(C)C(=O)C[C@@H]1C=C[C@@H](NC(=O)C2CCOCC2)[C@H](CO)O1` gave rRNA inh HTS 1.
Screening Cn1cnnc1SCC(=O)c1ccc2c(c1)OCO2 returned DAGLB inh -1, SKN-1 inh -18, iPSC survival up 22*, MT1-MMP act inh -1 and Cneo AK release -2.
`Cc1ccc(-c2cc(C(=O)N/N=C/c3ccc(F)cc3)n[nH]2)o1` gave DAGLB inh -3, rRNA inh HTS -24*, SKN-1 inh 1, iPSC survival up 0, MT1-MMP act inh -1 and Cneo AK release 0.
For CN(C)C(=O)c1ccc(-c2ccc([C@H]3[C@H](CO)N4CCCCN(CCC(F)(F)F)C[C@@H]34)cc2)cc1 the results were rRNA inh HTS -2 and Cneo AK release 96*.
For COc1ccc(S(=O)(=O)N(CC(=O)NC2CCCC2)c2ccccc2OC)cc1 the results were DAGLB inh -2, rRNA inh HTS -29*, SKN-1 inh 2, iPSC survival up 0, MT1-MMP act inh -3 and Cneo AK release 1.
NS(=O)(=O)c1ccc(Sc2nc3ccccc3s2)c([N+](=O)[O-])c1 was read as DAGLB inh -9, rRNA inh HTS -25*, SKN-1 inh -6, iPSC survival up -1, MT1-MMP act inh 13 and Cneo AK release 1.
CN(C)CCNc1oc(COc2ccc(-c3ccccc3)cc2)nc1C#N was read as DAGLB inh -4, rRNA inh HTS -36*, SKN-1 inh -3, iPSC survival up -3, MT1-MMP act inh 2 and Cneo AK release -1.
`CCCN1[C@@H]2c3ccc(-c4cccc(F)c4)c(=O)n3C[C@H]1[C@H](CO)[C@H]2C(=O)N(C)C` gave rRNA inh HTS 3.
`CCC(=O)N1[C@H](CO)[C@H]2c3ccccc3N(C(=O)c3ccc4c(c3)OCO4)C[C@H]21` gave rRNA inh HTS 3 and Cneo AK release -1.
COc1cc(CNCCSc2nnnn2C)cc(Br)c1OCc1ccc(F)cc1 was read as DAGLB inh -6, SKN-1 inh 34, iPSC survival up -2, MT1-MMP act inh 3 and Cneo AK release 1.
Screening CCOc1ccccc1C(=O)NCC(=O)OCCCOC(=O)CNC(=O)c1ccccc1OCC returned DAGLB inh -1, rRNA inh HTS -9, SKN-1 inh 1, iPSC survival up 1, MT1-MMP act inh 4 and Cneo AK release 2.
Screening Cc1oc2ccc(OCc3ccc(Br)cc3)cc2c1C(=O)O returned DAGLB inh 1, rRNA inh HTS -26*, SKN-1 inh 4, iPSC survival up 0, MT1-MMP act inh -4 and Cneo AK release 0.
COc1ccc(N=C2S/C(=C\c3ccc(N4CCOCC4)o3)C(=O)N2CCc2c[nH]c3ccccc23)cc1 was read as DAGLB inh -2, SKN-1 inh 8, iPSC survival up 40*, MT1-MMP act inh -288 and Cneo AK release 1.
O=C(CN1C(=O)C2CCCCC2C1=O)Nc1cccc([N+](=O)[O-])c1 (stereo not drawn) was read as DAGLB inh 0, rRNA inh HTS 1, SKN-1 inh 6, iPSC survival up 0, MT1-MMP act inh 1 and Cneo AK release 0.
For O=C(NC(=S)Nc1ccccc1N1CCOCC1)c1cccc([N+](=O)[O-])c1 the results were DAGLB inh -13, rRNA inh HTS -3, SKN-1 inh 5, iPSC survival up 2, MT1-MMP act inh 5 and Cneo AK release 258*.
Screening CNC[C@@H]1Oc2ccc(NC(=O)Nc3ccccc3)cc2CC(=O)N([C@H](C)CO)C[C@H]1C returned rRNA inh HTS 0 and Cneo AK release -1.
NNC(=S)NC1CC2CC1C1C=CCC21 (stereo not drawn) was read as DAGLB inh -4, rRNA inh HTS -21*, SKN-1 inh 4, iPSC survival up 0, MT1-MMP act inh -1 and Cneo AK release 4.
`CCOC(=O)C1(C)C(C(=O)OC)=C(c2ccc(OC)cc2)c2ccccc2N1C(=O)OC` (stereo not drawn) gave DAGLB inh -3, rRNA inh HTS -19, SKN-1 inh 4, iPSC survival up 0, MT1-MMP act inh -2 and Cneo AK release 1.
Screening COC(=O)c1cc(-c2cccc(OC)c2)n[nH]1 returned DAGLB inh 2, SKN-1 inh 37*, iPSC survival up -1, MT1-MMP act inh 4 and Cneo AK release -3.
O=C(Cc1ccccc1)N1C[C@H]2[C@@H](c3ccccc31)[C@H](CO)N2C(=O)c1cccc(F)c1 was read as rRNA inh HTS 0 and Cneo AK release 6.
`CCCC(=O)Nc1ccc2c(c1)OC[C@@H](C)N(Cc1cncnc1)C[C@@H](C)[C@@H](OC)CN(C)C2=O` gave rRNA inh HTS -1 and Cneo AK release 94*.
Screening O=C(C[C@@H]1C=C[C@H](NC(=O)c2ccc(F)cc2)[C@@H](CO)O1)NCCc1ccccc1 returned rRNA inh HTS -1 and Cneo AK release -2.
For CN1[C@@H]2Cn3c(ccc(-c4ccncc4)c3=O)[C@H]1[C@@H](C(=O)NCC1CCCCC1)[C@@H]2CO the results were rRNA inh HTS 1.
For O=C(O)CC/C(=N\Nc1ccc(S(=O)(=O)N2CCCC2)cc1[N+](=O)[O-])c1cccs1 the results were DAGLB inh 26, SKN-1 inh 13, iPSC survival up 7, MT1-MMP act inh 34 and Cneo AK release -2.
